Data: ChEMBL document CHEMBL3877250, “Design, synthesis, and biological evaluation of (2E)-(2-oxo-1, 2-dihydro-3H-indol-3-ylidene)acetate derivatives as anti-proliferative agents through ROS-induced cell apoptosis” (Eur J Med Chem, 2016)
Activity calls are given as the source filed them. The calls are words filed in the database; no cut-off is given here.

Experiments:
[1] = Cell cycle arrest in human HCT116 cells assessed as G1 phase accumulation at 0.5 uM after 48 hrs by Annexin V-FITC/propidium iodide staining based flow cytometry (reference value: 40.83%); assay type: functional; conditions: HCT-116
[2] = Cell cycle arrest in human HCT116 cells assessed as G2/M phase accumulation at 0.5 uM after 48 hrs by Annexin V-FITC/propidium iodide staining based flow cytometry (reference value: 25.3%); assay type: functional; conditions: HCT-116
[3] = system: HCT-116; assay: Induction of apoptosis in human HCT116 cells assessed as live cells at 1 uM after 48 hrs by Annexin V-FITC/propidium iodide staining based flow cytometry (reference value: 88.7%); assay type: functional
[4] = system: HCT-116; assay: Inhibition of TrxR in human HCT116 cells after 3 hrs by DTNB assay; assay type: cell-based
Summary of the method: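 HCT116 cells plated at 4 × 10⁵ cells/well in six-well plates and incubated with or without compound for 3 h. Total protein extracted and quantified. Cellular TrxR activity measured by a DTNB-based kit with absorbance read at 412 nm.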

[5] = system: HCT-116; assay: Induction of apoptosis in human HCT116 cells after 48 hrs by Annexin V-FITC/propidium iodide staining based flow cytometry; assay type: functional, cell-based
Summary of the method: (§1)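 HCT116 seeded at 2×10^5 cells/well, cultured 6 h, then treated 48 h at 0.1, 0.5, 1, 4, 8 or 16 µM; DMSO (0.1%) served as vehicle. Cells washed twice in cold PBS, resuspended in binding buffer with FITC Annexin V and PI for 15 min at RT in the dark, diluted, and run on flow cytometry within 1 h.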

[6] = Cytotoxicity against human SK-BR-3 cells assessed as growth inhibition at 20 uM after 72 hrs by CCK-8 assay; assay type: functional; conditions: SK-BR-3, 72 h, read-out: GI
Summary of the method: (§2)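 Cells kept in RPMI 1640 with 10% heat-inactivated fetal calf serum and 1% streptomycin/penicillin at 37 °C, 5% CO2. After compound exposure, CCK-8 was added and cells were incubated 4 h at 37 °C, then absorbance was read at 450 nm. Viability is relative to untreated cells (100%). IC50 comes from nonlinear regression, mean of three separate determinations. Single-concentration screen at 20 µM.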

[7] = system: HCT-116; assay: Induction of apoptosis in human HCT116 cells assessed as necrotic cells at 16 uM after 48 hrs by Annexin V-FITC/propidium iodide staining based flow cytometry (reference value: 0.8%); assay type: functional
[8] = Cytotoxicity against human HCT116 cells assessed as growth inhibition at 20 uM after 72 hrs by CCK-8 assay; assay type: functional; conditions: HCT-116, 72 h, read-out: GI; summary of the method: as §2
[9] = system: HCT-116; assay: Induction of apoptosis in human HCT116 cells assessed as late apoptotic cells at 8 uM after 48 hrs by Annexin V-FITC/propidium iodide staining based flow cytometry (reference value: 6.7%); assay type: functional
[10] = Cytotoxicity against human Saos2 cells assessed as growth inhibition at 20 uM after 72 hrs by CCK-8 assay; assay type: functional; conditions: SAOS-2, 72 h, read-out: GI; summary of the method: as §2
[11] = system: HCT-116; assay: Induction of apoptosis in human HCT116 cells assessed as early apoptotic cells at 8 uM after 48 hrs by Annexin V-FITC/propidium iodide staining based flow cytometry (reference value: 3.8%); assay type: functional
[12] = Cell cycle arrest in human HCT116 cells assessed as G1 phase accumulation at 4 uM after 48 hrs by Annexin V-FITC/propidium iodide staining based flow cytometry (reference value: 40.83%); assay type: functional; conditions: HCT-116
[13] = system: HCT-116; assay: Induction of apoptosis in human HCT116 cells assessed as necrotic cells at 0.1 uM after 48 hrs by Annexin V-FITC/propidium iodide staining based flow cytometry (reference value: 0.8%); assay type: functional
[14] = Antitumor activity against human HepG2 cells assessed as growth inhibition at 20 uM after 72 hrs by CCK-8 assay; assay type: functional; conditions: HepG2, 72 h, read-out: GI; summary of the method: as §2
[15] = Cytotoxicity against human L02 cells after 72 hrs by CCK-8 assay; assay type: toxicity, cell-based; summary of the method: as §2
[16] = system: HCT-116; assay: Induction of apoptosis in human HCT116 cells assessed as necrotic cells at 0.5 uM after 48 hrs by Annexin V-FITC/propidium iodide staining based flow cytometry (reference value: 0.8%); assay type: functional
[17] = system: HCT-116; assay: Induction of apoptosis in human HCT116 cells assessed as necrotic cells at 8 uM after 48 hrs by Annexin V-FITC/propidium iodide staining based flow cytometry (reference value: 0.8%); assay type: functional
[18] = Cytotoxicity against human SK-BR-3 cells after 72 hrs by CCK-8 assay; assay type: functional, cell-based; conditions: SK-BR-3, 72 h; summary of the method: as §2
[19] = system: HCT-116; assay: Induction of apoptosis in human HCT116 cells assessed as necrotic cells at 1 uM after 48 hrs by Annexin V-FITC/propidium iodide staining based flow cytometry (reference value: 0.8%); assay type: functional
[20] = system: HCT-116; assay: Induction of apoptosis in human HCT116 cells assessed as early apoptotic cells at 16 uM after 48 hrs by Annexin V-FITC/propidium iodide staining based flow cytometry (reference value: 3.8%); assay type: functional; summary of the method: as §1
[21] = Cytotoxicity against human HL60 cells assessed as growth inhibition at 20 uM after 72 hrs by CCK-8 assay; assay type: functional; conditions: HL-60, 72 h, read-out: GI; summary of the method: as §2
[22] = system: HCT-116; assay: Induction of apoptosis in human HCT116 cells assessed as early apoptotic cells at 0.5 uM after 48 hrs by Annexin V-FITC/propidium iodide staining based flow cytometry (reference value: 3.8%); assay type: functional; summary of the method: as §1
[23] = Cytotoxicity against human HepG2 cells after 72 hrs by CCK-8 assay; assay type: functional, cell-based; conditions: HepG2, 72 h; summary of the method: as §2
[24] = system: HCT-116; assay: Induction of apoptosis in human HCT116 cells assessed as late apoptotic cells at 0.5 uM after 48 hrs by Annexin V-FITC/propidium iodide staining based flow cytometry (reference value: 6.7%); assay type: functional
[25] = Cytotoxicity against human OVCAR3 cells after 72 hrs by CCK-8 assay; assay type: functional, cell-based; conditions: OVCAR-3, 72 h; summary of the method: as §2
[26] = Cytotoxicity against human OVCAR3 cells assessed as growth inhibition at 20 uM after 72 hrs by CCK-8 assay; assay type: functional; conditions: OVCAR-3, 72 h, read-out: GI; summary of the method: as §2
[27] = system: HCT-116; assay: Induction of apoptosis in human HCT116 cells assessed as early apoptotic cells at 0.1 uM after 48 hrs by Annexin V-FITC/propidium iodide staining based flow cytometry (reference value: 3.8%); assay type: functional; summary of the method: as §1
[28] = Cytotoxicity against human L02 cells; assay type: toxicity, cell-based
[29] = Cell cycle arrest in human HCT116 cells assessed as G2/M phase accumulation at 0.1 uM after 48 hrs by Annexin V-FITC/propidium iodide staining based flow cytometry (reference value: 25.3%); assay type: functional; conditions: HCT-116
[30] = Cell cycle arrest in human HCT116 cells assessed as S phase accumulation at 3 uM after 48 hrs by Annexin V-FITC/propidium iodide staining based flow cytometry (reference value: 28.43%); assay type: functional; conditions: HCT-116
[31] = Cell cycle arrest in human HCT116 cells assessed as G2/M phase accumulation at 1 uM after 48 hrs by Annexin V-FITC/propidium iodide staining based flow cytometry (reference value: 25.3%); assay type: functional; conditions: HCT-116
[32] = system: HCT-116; assay: Induction of apoptosis in human HCT116 cells assessed as increase in Bax protein level after 9 hrs by Western blot method; assay type: functional, cell-based
Summary of the method: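 HCT116 cells plated at 4 × 10⁵ cells/well in six-well plates. Incubated with or without compound for 9 h, then proteins extracted. Lysates resolved by 12% SDS-PAGE and immunoblotted with anti-Bax and anti-Bcl-2 antibodies.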

For `CC(C)(C)OC(=O)/C=C1/C(=O)Nc2ccccc21`, the Activity [1] was 40.9%, the Activity [2] was 27.4% and the Activity [3] was 87.9%. For the same molecule, the inhibition [4] was “Dose-dependent effect”, the Activity [5] was “Dose-dependent effect” and the inhibition of growth at 20 µM [6] was 87.3%. For the same molecule, the Activity [7] was 2.1%, the inhibition of growth at 20 µM [8] was 89.5% and the Activity [9] was 13.6%. It also gave an inhibition of growth at 20 µM [10] of 83.3%, an Activity [11] of 7.1% and an Activity [12] of 26.2%. It also gave an Activity [13] of 0.6%, an inhibition of growth at 20 µM [14] of 86.1% and an IC50 at 72 h [15] of 2.45 µM. For the same molecule, the Activity [16] was 0.6%, the Activity [17] was 0.8% and the IC50 [18] was 3.42 µM. It also gave an Activity [19] of 1.3%, an Activity [20] of 2.7% and an inhibition of growth at 20 µM [21] of 94.5%. It also gave an Activity [22] of 2.9%, an IC50 [23] of 4.64 µM and an Activity [24] of 7.5%. For the same molecule, the IC50 [25] was 6.55 µM, the inhibition of growth at 20 µM [26] was 59.6% and the Activity [27] was 3.2%. The IC50 [28] was 6.21 µM, the Activity [29] was 20.6% and the Activity [30] was 30.1%. The Activity [31] was 33.1% and the Activity [32] was “Active”.
